# KCNQ1 block: inhibitors of human KCNQ1 channel, primary screen, cell-based, thallium flux, high-throughput; Potassium voltage-gated channel subfamily KQT member 1 (Homo sapiens), P51787; CHO-K1 KCNQ1, FluxOR thallium flux fluorescence; active compounds read high; B-score at 10 µM; 310,000 compounds, 1.3% hits;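 active means compounds whose thallium flux B-score, printed positive for inhibition, exceeds three library SD while starting fluorescence stays within three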;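 further: channel opened by potassium depolarization with thallium stimulus after 20 min compound exposure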
# KCNK3 block: human KCNK3 channel inhibitors, primary screen, CHO cells, FluxOR thallium flux, B-score. AID 602410, 2012. Potassium channel subfamily K member 3 (Homo sapiens), O14649. B-score at 10 µM. 340,000 compounds, 0.84% hits. FluxOR fluorescence; active compounds read low;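 active means B-score under library mean minus 4 SD, starting fluorescence ratio at most library mean plus 5 SD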;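 further: more negative B-score means stronger inhibition of thallium flux through KCNK3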
# KCC2 mod: KCC2 cotransporter modulators, thallium flux, primary screen, cell-based, HEK293 KCC2, FluoZin-2 fluorescence, MLSMR | Solute carrier family 12 member 5 (Homo sapiens), Q9H2X9 | KCC2 cells, thallium flux FluoZin-2 fluorescence | B-score of Tl+ flux slope (higher = more flux/activation; lower = inhibition) at 10 µM | 190,000 compounds, 2.2% hits;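 active means thallium flux slope and its plate-corrected score both differing from the plate sample mean at a set confidence after two filtering rounds, in either direction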;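 further: slope of fluorescence scaled to starting intensity during 10 to 20 s after thallium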
# KCNQ1 pot: potentiators or activators of KCNQ1 channel, primary screen, cell-based, thallium flux, high-throughput. Potassium voltage-gated channel subfamily KQT member 1 (Homo sapiens), P51787. CHO-K1 KCNQ1, thallium flux FluxOR fluorescence; active compounds read high. B-score at 10 µM. 310,000 compounds, 0.35% hits. AID 2648, 2010;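 active means fluorescence ratio B-score, a plate-corrected score, at least three library SD, with initial intensity B-score within 5 SD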
#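 Schedule – 37 °C overnight plating, 90-min dark dye load, 20-min compound pretreatment · System – stable KCNQ1 CHO-K1 line · Probe or stimulus – thallium- and potassium-containing depolarizing buffer · Measured by – kinetic FluxOR fluorescence, 10 s baseline plus 110 s post-stimulus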
# KCNK9 inh: KCNK9 potassium channel inhibitors, primary screen, HEK293 cells, thallium flux; 310,000 compounds, 1.2% hits; FluxOR thallium flux fluorescence; active compounds read low; B-score at 10 µM;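 active means ratio B-score over 3 SD below the library mean, with starting fluorescence within 5 SD of its mean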;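 further: negative B-score means less thallium flux so channel inhibition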
# hERG rescue: hERG rescue from dofetilide block, primary screen, cell-based, CHO-hERG, FluxOR thallium flux, dofetilide IC70; Voltage-gated inwardly rectifying potassium channel KCNH2 (Homo sapiens), Q12809; dofetilide IC70 present; activation (rescue from dofetilide block), less the hit threshold, % at 10 µM; 310,000 compounds, 0.51% hits; AID 1511, 2009;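 active means activation above the mean of controls blocked by dofetilide plus 5 SD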;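 further: thallium influx through hERG after potassium depolarization seen as dye fluorescence rise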
# Numbers without * were called inactive; i = inactive; / = not tested or not shown. Compounds with a hit are over-represented: about 4.1% of the library has one in this group of screens.
SMILES,KCNQ1 block,KCNK3 block,KCC2 mod,KCNQ1 pot,KCNK9 inh,hERG rescue
C/C(=N\Nc1cccc2ccccc12)c1c(O)n(Cc2ccccc2)c(=O)[nH]c1=O,i,i,-0.42,i,-7.2*,-1
O=c1[nH]c(=O)n(-c2ccc(F)cc2)c(O)c1/C=C1\C=Nc2ccccc21,9*,i,/,i,i,-8
COc1cccc(-n2c(/C=C/c3ccc(O)c(O)c3)nc3ccccc3c2=O)c1,6*,i,-1.1,i,i,-28
O=C(CF)NC(NC(=S)Nc1cccc([N+](=O)[O-])c1)C(Cl)(Cl)Cl (configuration not stated),6*,i,-0.04,i,i,-15
Cc1cnc(-n2c(=S)[nH]c3ccccc3c2=O)s1,/,i,/,/,/,/
O=C(c1ccc(F)cc1)C(Cc1ccccc1)N1CCCCC1 (configuration not stated),i,i,-0.88,i,i,-6
Cc1cccc(OP(=O)(Oc2ccccc2)OC(c2ccccc2)C(F)(F)F)c1 (configuration not stated),8*,i,-0.86,i,i,-11
O=C1C(Cl)=CC(=Nc2ccc(O)cc2)C=C1Cl,/,i,/,/,/,/
CCc1ccc(NP(=O)(Oc2ccccc2F)Oc2ccccc2F)cc1,i,i,0.43,i,-7.4*,-10
Cc1ccccc1N1C(=O)NC(=O)/C(=C/c2ccc(N3CCOCC3)o2)C1=O,6*,i,4.3,i,i,-22
CC1=CC2/C=C(\C)CCC(O)C(O)/C=C/C(=O)C23C(=O)NC(CC(C)C)C3C1C (configuration not stated),i,i,-1.8,10*,i,-12
CCC1([N+](=O)[O-])COP(=O)(NCc2cccnc2)OC1 (configuration not stated),/,i,/,/,/,/
O=C(CSC1c2ccccc2-c2ccccc21)N/N=C/c1ccccc1O,9*,i,/,i,i,-12
CC/C(=N\NC(=O)c1ccccc1Cl)c1c(O)n(C2CCCCC2)c(=O)[nH]c1=O,i,i,/,i,i,-13
O=C1NC(=O)C(=Cc2ccc(-c3ccccc3[N+](=O)[O-])o2)C(=O)N1,i,i,-0.83,i,i,1
C[n+]1c(-c2ccccc2)c2cc(N)ccc2c2ccc(N)cc21,i,i,/,i,i,-10
c1ccc(-c2ccc(-c3n(-c4ccccn4)c4ccccc4[n+]3-c3ccccn3)cc2)cc1,9*,i,0.013,i,i,-31
CCCCn1c(=O)c(C(=O)NCCc2ccccc2)c(O)c2ccccc21,7*,i,/,i,i,-6
O=C1NC(=O)C2(Cc3ccccc3N3CCCC32)C(=O)N1Cc1ccccc1 (configuration not stated),i,i,-0.78,i,i,-12
CC12C=CC(=O)C=C1CC(O)C1C2CCC2(C)C1CCC2(C)O (configuration not stated),/,i,/,/,/,/
C=CCn1c(O)c(/C=C2/C=c3ccccc3=N2)c(=O)[nH]c1=S,i,i,/,i,i,35*
O=c1c([N+](=O)[O-])cn(O)cc1[N+](=O)[O-],/,i,/,/,/,/
Cc1c(Cl)cccc1NC(=S)N1CC2CC(C1)c1cccc(=O)n1C2 (configuration not stated),i,i,0.4,30*,i,-4
Nc1ccccc1Cl,/,i,/,/,/,/
CC(C)c1ccc(N=Nc2c(O)[nH]c(=O)[nH]c2=O)cc1,i,i,0.11,i,i,-7
SMILES,KCNQ1 block,KCNK3 block,KCC2 mod,KCNQ1 pot,KCNK9 inh,hERG rescue
C/C1=C\[C@@H](C)C/C=C/[C@H]2[C@@H]3O[C@]3(C)[C@@H](C)[C@H]3[C@H](Cc4c[nH]c5ccccc45)NC(=O)[C@]32C(=O)/C=C/C(=O)[C@@H]1O,i,i,0.43,22*,i,-1
CCCCn1c(=O)c(C(=O)NC(C)c2ccccc2)c(O)c2ccccc21 (configuration not stated),6*,i,/,i,i,0
Cc1ccc2c(c1)C1CN(C)CCC1N2C(=S)Nc1cccnc1 (configuration not stated),i,i,-0.21,i,i,-11
O=C(CCCN1CCC2(CC1)C(=O)NCN2c1ccccc1)c1ccc(F)cc1,i,i,-0.0068,23*,i,-15
O[C@@H]1CCCC[C@H]1N1CCC(c2ccccc2)CC1,i,i,1.4,i,i,-4
Nc1ccc2nonc2c1[N+](=O)[O-],11*,i,i,i,i,-40
CCOP(=O)(CCP(=O)(OCC)OCC)OCC.C[CH2][Sn]([Cl])([Cl])[CH2]C,/,i,/,/,/,/
O=C1NC(=O)N(Cc2ccccc2Cl)C(=O)/C1=C/N1CCOCC1,i,i,/,i,i,8.0*
CCN(CC)c1ccc(/C=C2\C(=O)NC(=S)N(c3ccc(OC)cc3OC)C2=O)o1,6*,i,/,i,i,-23
Oc1c(Br)cc(Br)cc1Oc1ccc(Br)cc1Br,i,/,6*,i,i,-4
COc1ccc(CC(C)NCCc2ccc(OC)c(OC)c2)cc1 (configuration not stated),i,i,/,i,i,-2
O=c1[nH]c(=S)[nH]c(O)c1/C=C1/C=c2ccccc2=N1,i,i,/,i,i,45*
CC(N)C(=O)OC(C)(C)Cc1ccc(Cl)cc1 (configuration not stated),/,i,/,/,/,/
O=C(c1cc(F)ccc1F)C1CCCN(Cc2cc(Cl)ccc2O)C1 (configuration not stated),6*,i,/,i,i,-8
COc1cccc(NP(=O)(Oc2ccccc2)Oc2ccccc2)c1,i,i,0.61,i,i,-17
Oc1ccc(-[n+]2c(-c3ccccc3)cc(-c3ccccc3)cc2-c2ccccc2)cc1,10*,i,/,i,-7.3*,-50
COc1ccc(-c2ccc3n2Cc2cnnn2-c2ccccc2-3)cc1,/,i,/,/,/,/
CCC(=O)O[C@H]1CC[C@H]2[C@@H]3CCC4=CC(=O)CC[C@]4(C)[C@H]3CC[C@]12C,/,-8.7*,/,/,/,/
COCCCn1c(N)c(C(=O)OC(C)COC)c2nc3ccccc3nc21 (configuration not stated),i,i,-0.015,i,i,-15
CN1C(=O)C(C)(C2=CCCCC2)C(=O)NC1=S (configuration not stated),/,i,/,/,/,/
Cc1cc(C(=O)OCC(=O)Nc2ccccc2F)c(C)n1C1CC1,/,i,/,/,/,/

# Bioassay records from PubChem BioAssay.
